Assay results taken from ChEMBL document CHEMBL1124248, “Preparation and antischistosomal and antitumor activity of hycanthone and some of its congeners. Evidence for the mode of action of hycanthone” (1988).

Assays:
Schistosoma mansoni [1] = assay: Incorporation of 1.3 *10e6 M [3H]uridine in hycanthone(HC) resistant Schistosoma mansoni; format: functional
Summary of the method: (§1)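 Adult HC-resistant S. mansoni were treated in vitro, and [3H]uridine incorporation by the worms was measured. Values are % of control. Concentrations are given in M × 10^6.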

Schistosoma mansoni [2] = assay: Day 50% survival of worms in culture of HC resistant Schistosoma mansoni at 5.2*10e6M; format: functional
Summary of the method: (§2)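 Adult HC-resistant S. mansoni were exposed in vitro and kept in culture. The value is the day by which 50% of worms were dead. Cultures were ended at different times in different experiments. Concentrations are given in M × 10^6.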

Schistosoma mansoni [3] = assay: Incorporation of 1.3 *10e6 M [3H]uridine in hycanthone(HC) sensitive Schistosoma mansoni; format: functional
Schistosoma mansoni [4] = assay: Incorporation of 5.2*10e6M [3H]uridine in hycanthone(HC) resistant Schistosoma mansoni; format: functional; summary of the method: as §1
Schistosoma mansoni [5] = assay: Incorporation of 2.6 *10e6 M [3H]uridine in hycanthone(HC) sensitive Schistosoma mansoni; format: functional
Schistosoma mansoni [6] = assay: Incorporation of 2.6 *10e6 M [3H]uridine in hycanthone(HC) resistant Schistosoma mansoni; format: functional; summary of the method: as §1
Schistosoma mansoni [7] = assay: Day 50% survival of worms in culture of HC sensitive Schistosoma mansoni at 1.3 *10e6 M; format: functional
Schistosoma mansoni [8] = assay: Incorporation of 5.2*10e6M [3H]-uridine in hycanthone(HC) sensitive Schistosoma mansoni; format: functional
Schistosoma mansoni [9] = assay: Day 50% survival of worms in culture of HC resistant Schistosoma mansoni at 1.3 *10e6 M; format: functional; summary of the method: as §2
Nucleic Acid [10] = assay: In vitro binding of [3H]HC to calf thymus DNA after precipitation with alcohol and TCA was measured after 1 day; format: nucleic-acid assay; details: Bos taurus
Summary of the method: (§3)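 0.02 µCi of 3H-labelled drug was added to 50 µg calf thymus DNA in 20 µL of 0.1 M citrate-phosphate buffer, pH 7. Incubated 1.5 h at 37 °C in the dark, diluted to 0.1 mL saline and dialyzed against saline at 4 °C for up to 4 days. Duplicate 10 µL samples taken from inside the bags at intervals were counted directly, or after TCA precipitation.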

Schistosoma mansoni [11] = assay: Incorporation of 1.4 M*10e6 [3H]uridine in hycanthone(HC) sensitive Schistosoma mansoni; format: functional
Schistosoma mansoni [12] = assay: Incorporation of 0.7 M *10e6 [3H]uridine in hycanthone(HC) sensitive Schistosoma mansoni; format: functional
HeLa [13] = assay: Incorporation of 2*10e-5 M [3H]-uridine in HeLa cells in absence of HC measured as as TCA precipitable radioactivity compared with non treated controls; format: functional, cell-based; details: Homo sapiens
Summary of the method: (§4)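 HeLa cells (10^6 per duplicate tube) were exposed to drug for 1 h, washed three times with medium, then held 2 h in drug-free medium. [3H]uridine was added for 1 h. Cells were precipitated with 10% TCA, and precipitates were filter-collected and counted. Values are % TCA-precipitable radioactivity versus untreated controls.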

[14] = (§5) Total radioactivity of [3H]HC was evaluated after 3 days; format: functional
Summary of the method: (§6)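 3H-labelled drug (0.02 µCi) was mixed with 50 µg calf thymus DNA in 0.1 M citrate-phosphate buffer, pH 7, and incubated in the dark for 1.5 h at 37 °C. The mix was diluted in saline and dialysed against saline at 4 °C. Duplicate samples drawn from inside the bags at intervals up to 4 days were counted directly.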

Mus musculus = assay: In vivo antitumor activity against p-388 lymphocytic leukemia in mice at 60 mg/kg; format: functional
Summary of the method: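 Murine P388 lymphocytic leukemia model tested by the National Cancer Institute. Compound given once daily for 9 days; activity expressed as T/C.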

Nucleic Acid [15] = assay: In vitro binding of [3H]HC to calf thymus DNA was measured after 3 days; format: nucleic-acid assay; details: Bos taurus; summary of the method: as §3
Schistosoma mansoni [16] = assay: Day 50% survival of worms in culture of HC sensitive Schistosoma mansoni; format: functional
Nucleic Acid [17] = assay: In vitro binding of [3H]HC to calf thymus DNA was measured after 1 day; format: nucleic-acid assay; details: Bos taurus; summary of the method: as §3
Nucleic Acid [18] = assay: In vitro binding of [3H]HC to calf thymus DNA; format: nucleic-acid assay; details: Bos taurus; summary of the method: as §3
Nucleic Acid [19] = assay: In vitro binding of [3H]HC to calf thymus DNA after precipitation with alcohol and TCA was measured after 2 day; format: nucleic-acid assay; details: Bos taurus; summary of the method: as §3
HeLa [20] = assay: Incorporation of 2*10e-5 M [3H]uridine in HeLa cells in presence of HC measured as as TCA precipitable radioactivity compared with non treated controls; format: functional, cell-based; details: Homo sapiens
Summary of the method: (§7)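 HeLa cells (10^6 per duplicate tube) were incubated 1 h with drug. [3H]uridine was then added and incubation continued 1 h with drug present. Cells were washed with cold saline and precipitated with 10% TCA. Precipitates were collected on glass filters, TCA-washed and counted. Values are % TCA-precipitable radioactivity versus untreated controls.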

Nucleic Acid [21] = assay: Binding of 5x 10e-4 M [3H]HC to HeLa DNA; format: nucleic-acid assay; details: Homo sapiens
Summary of the method: (§8)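 HeLa cells exposed 1 h to [3H]-labelled drug, washed three times with saline, then held 30 min at 37 °C in drug-free medium. After a 2 h digestion at 37 °C, crude DNA was ethanol-precipitated, purified on a CsCl density gradient, dialyzed and reprecipitated. DNA was quantified by A260. An aliquot was treated with DNase, and DNase-sensitive radioactivity was expressed as drug molecules per base pair.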

HeLa [22] = assay: Incorporation of [3H]uridine in HeLa cells after 2x10e-5 M HC measured as as TCA precipitable radioactivity compared with non treated controls; details: Homo sapiens
Schistosoma mansoni [23] = assay: Incorporation of 1.4 M*10e6 [3H]uridine in hycanthone(HC) resistant Schistosoma mansoni; format: functional; summary of the method: as §1
Nucleic Acid [24] = assay: In vitro binding of [3H]HC to calf thymus DNA was measured after 2 hours; format: nucleic-acid assay; details: Bos taurus; summary of the method: as §3
[25] = as §5; format: functional; summary of the method: as §6; remark: listed apart in the source
Nucleic Acid [26] = assay: In vitro binding of [3H]HC to calf thymus DNA was measured after 2 days; format: nucleic-acid assay; details: Bos taurus; summary of the method: as §3
HeLa [27] = assay: Incorporation of 10e-5 M [3H]uridine in HeLa cells in absence of HC measured as as TCA precipitable radioactivity compared with non treated controls; format: functional, cell-based; details: Homo sapiens; summary of the method: as §4
Nucleic Acid [28] = assay: In vitro binding of [3H]HC to calf thymus DNA after precipitation with alcohol and TCA was measured after 2 hours; format: nucleic-acid assay; details: Bos taurus; summary of the method: as §3
Nucleic Acid [29] = assay: Binding of 1x 10e-4 M [3H]HC to HeLa DNA; format: nucleic-acid assay; details: Homo sapiens; summary of the method: as §8
Schistosoma mansoni [30] = assay: Day 50% survival of worms in culture of HC resistant Schistosoma mansoni; format: functional; summary of the method: as §2
Nucleic Acid [31] = assay: Binding of 1x 10e-5 M [3H]HC to HeLa DNA; format: nucleic-acid assay; details: Homo sapiens; summary of the method: as §8
Nucleic Acid [32] = assay: In vitro binding of [3H]-HC to calf thymus DNA after precipitation with alcohol and TCA was measured after 3 days; format: nucleic-acid assay; details: Bos taurus; summary of the method: as §3
HeLa [33] = assay: Incorporation of 10e-5 M [3H]uridine in HeLa cells in presence of HC measured as as TCA precipitable radioactivity compared with non treated controls; format: functional, cell-based; details: Homo sapiens; summary of the method: as §7
Nucleic Acid [34] = assay: In vitro binding of [3H]HC to calf thymus DNA after precipitation with alcohol and TCA was measured after 4 day; format: nucleic-acid assay; details: Bos taurus; summary of the method: as §3
Nucleic Acid [35] = assay: In vitro binding of [3H]HC to calf thymus DNA was measured after 4 day; format: nucleic-acid assay; details: Bos taurus; summary of the method: as §3
[36] = Total radioactivity of [3H]HC was evaluated after 2 hr; format: functional; summary of the method: as §6
Nucleic Acid [37] = assay: In vitro binding of [3H]HC to calf thymus DNA after precipitation with alcohol and TCA was measured; format: nucleic-acid assay; details: Bos taurus; summary of the method: as §3
[38] = Total radioactivity of [3H]HC was evaluated after 2 hours; format: functional; summary of the method: as §6

CN(C)CCNc1ccc(CO)c2sc3ccc(O)cc3c(=O)c12
Control (Schistosoma mansoni [1]): 96% | Effect (Schistosoma mansoni [2]): >12 days | Control (Schistosoma mansoni [3]): 43% | Control (Schistosoma mansoni [4]): 91% | Control (Schistosoma mansoni [5]): 20% | Control (Schistosoma mansoni [6]): 108% | Effect (Schistosoma mansoni [7]): 9 days | Control (Schistosoma mansoni [8]): 23% | Effect (Schistosoma mansoni [9]): >12 days

CCN(CC)CCNc1ccc(CO)c2sc3ccccc3c(=O)c12 [HYCANTHONE]
Radioactivity (Nucleic Acid [10]): 330 c.p.m. | Control (Schistosoma mansoni [11]): 30% | Control (Schistosoma mansoni [12]): 20% | Radioactivity (HeLa [13]): 68% | Radioactivity [14]: 700 c.p.m. | T/C (Mus musculus): 165 | Radioactivity (Nucleic Acid [15]): 1600 c.p.m. | Effect (Schistosoma mansoni [16]): 7 days | Radioactivity (Nucleic Acid [17]): 3460 c.p.m. | Radioactivity (Nucleic Acid [18]): 235000 c.p.m. | Radioactivity (Nucleic Acid [19]): 275 c.p.m. | Radioactivity (HeLa [20]): 37% | Drug mol/base pair (Nucleic Acid [21]): 7e-07 | Radioactivity (HeLa [22]): 68% | Control (Schistosoma mansoni [23]): 98% | Radioactivity (Nucleic Acid [24]): 50000 c.p.m. | Radioactivity [25]: 62 c.p.m. | Radioactivity (Nucleic Acid [26]): 2300 c.p.m. | Radioactivity (HeLa [27]): 88% | Radioactivity (Nucleic Acid [28]): 430 c.p.m. | Drug mol/base pair (Nucleic Acid [29]): < 4e-08 | Effect (Schistosoma mansoni [30]): >12 days | Drug mol/base pair (Nucleic Acid [31]): < 4e-08 | Radioactivity (Nucleic Acid [32]): 265 c.p.m. | Radioactivity (HeLa [33]): 32% | Radioactivity (Nucleic Acid [34]): 200 c.p.m. | Radioactivity (Nucleic Acid [35]): 1100 c.p.m. | Radioactivity [36]: 100 c.p.m. | Radioactivity (Nucleic Acid [37]): 350 c.p.m. | Radioactivity [38]: 20500 c.p.m.
